Results from ChEMBL document CHEMBL1140485, “MexAB-OprM specific efflux pump inhibitors in Pseudomonas aeruginosa. Part 7: highly soluble and in vivo active quaternary ammonium analogue D13-9001, a potential preclinical candidate” (Bioorg Med Chem, 2007).
In brackets after ≈: the same amount, converted by molar mass.

Key:
Pseudomonas aeruginosa [1] = experiment: Inhibition of Pseudomonas aeruginosa PAM1723 MexAB-OprM assessed as drug level required to decrease MIC of aztreonam
Summary of the method: (§1)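 P. aeruginosa PAM1723 overexpresses MexAB-OprM, with MexCD-OprJ and MexEF-OprN disrupted. The partner antibiotic's MIC was measured with and without inhibitor by NCCLS broth microdilution in Mueller–Hinton broth. Inoculum was 1 × 10⁶ CFU/mL, incubated 18 h at 37 °C, and growth was read visually. The value is the minimum inhibitor concentration that lowers the partner's MIC 8-fold (MPC₈).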

Pseudomonas aeruginosa [2] = experiment: Inhibition of Pseudomonas aeruginosa PAM1723 MexAB-OprM assessed as drug level required to decrease MIC of levofloxacin in presence of 0.125% HAS; summary of the method: as §1
[3] = Aqueous solubility at pH 6.8; type: physicochemical; conditions: buffer
Pseudomonas aeruginosa [4] = experiment: Inhibition of Pseudomonas aeruginosa PAM1723 MexAB-OprM assessed as drug level required to decrease MIC of levofloxacin; summary of the method: as §1
Mus musculus [5] = experiment: Toxicity in mouse assessed as lethal effect at 100 mg/kg, iv; type: organism-based; set-up: dose 100 mg/kg, route intravenous; conditions: in vivo
Summary of the method: (§2)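 Mice received a single intravenous dose at 50 or 100 mg/kg in groups of three. The read-out was the number of deaths per group.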

[6] = Drug level in cynomolgus monkey serum at 5 mg/kg, iv after 1 hr; type: ADME, organism-based, Macaca fascicularis; set-up: dose 5 mg/kg, route intravenous; conditions: read-out: Activity
Summary of the method: (§3)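 Monkeys received a 1 h intravenous infusion at 1 or 5 mg/kg in 10 mL/kg saline. Plasma was processed as for the rat samples: centrifuged, stored at −20 °C, then MeCN extraction with propranolol internal standard.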

[7] = Mean residential time (0 to infinity) in cynomolgus monkey at 1 mg/kg, iv; type: ADME, organism-based, Macaca fascicularis; set-up: dose 1 mg/kg, route intravenous; conditions: in vivo; summary of the method: as §3
[8] = Half life in cynomolgus monkey at 1 mg/kg, iv; type: ADME, organism-based, Macaca fascicularis; set-up: dose 1 mg/kg, route intravenous; conditions: in vivo; summary of the method: as §3
[9] = Drug level in Sprague-Dawley rat serum at 1.25 mg/kg, iv after 2 hrs; type: ADME, organism-based; set-up: dose 1.25 mg/kg, route intravenous; conditions: read-out: Activity
Summary of the method: (§4)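 Rats received a 2 h intravenous infusion at 1.25, 5 or 20 mg/kg, given with AZT 1000 mg/kg in 40 mL/kg 0.0005 N NaOH-saline. Blood was drawn at 40, 80 and 120 min into the infusion, then 0.25, 0.5, 1, 2 and 4 h after it ended. Plasma was stored at −20 °C and extracted with MeCN using propranolol as internal standard.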

[10] = Drug level in cynomolgus monkey serum at 1 mg/kg, iv after 1 hr; type: ADME, organism-based, Macaca fascicularis; set-up: dose 1 mg/kg, route intravenous; conditions: read-out: Activity; summary of the method: as §3
[11] = Clearance (0 to infinity) in cynomolgus monkey at 1 mg/kg, iv; type: ADME, organism-based, Macaca fascicularis; set-up: dose 1 mg/kg, route intravenous; conditions: in vivo; summary of the method: as §3
[12] = Drug level in Sprague-Dawley rat serum at 5 mg/kg, iv after 2 hrs; type: ADME, organism-based; set-up: dose 5 mg/kg, route intravenous; conditions: read-out: Activity; summary of the method: as §4
Rattus norvegicus [13] = experiment: Half life in Sprague-Dawley rat at 20 mg/kg, iv; type: ADME, organism-based; set-up: dose 20 mg/kg, route intravenous; conditions: in vivo; summary of the method: as §4
[14] = Clearance (0 to infinity) in cynomolgus monkey at 5 mg/kg, iv; type: ADME, organism-based, Macaca fascicularis; set-up: dose 5 mg/kg, route intravenous; conditions: in vivo; summary of the method: as §3
[15] = AUC (0 to infinity) in cynomolgus monkey at 1 mg/kg, iv; type: ADME, organism-based, Macaca fascicularis; set-up: time infinity, dose 1 mg/kg, route intravenous; conditions: plasma
Summary of the method: (§5)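 Monkeys given compound alone by 1 h intravenous infusion in 10 mL/kg saline. Plasma prepared and analysed as in the rat study: propranolol internal standard, MeCN extraction, centrifugation.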

Rattus norvegicus [16] = experiment: Volume of distribution at steady state (0 to infinity) in Sprague-Dawley rat at 1.25 mg/kg, iv; type: ADME, organism-based; set-up: dose 1.25 mg/kg, route intravenous; conditions: in vivo; summary of the method: as §4
[17] = Volume of distribution at steady state (0 to infinity) in cynomolgus monkey at 5 mg/kg, iv; type: ADME, organism-based, Macaca fascicularis; set-up: dose 5 mg/kg, route intravenous; conditions: in vivo, read-out: Vdss; summary of the method: as §3
Rattus norvegicus [18] = experiment: Mean residential time (0 to infinity) in Sprague-Dawley rat at 1.25 mg/kg, iv; type: ADME, organism-based; set-up: dose 1.25 mg/kg, route intravenous; conditions: in vivo; summary of the method: as §4
[19] = AUC (0 to infinity) in Sprague-Dawley rat at 5 mg/kg, iv; type: ADME, organism-based; set-up: time infinity, dose 5 mg/kg, route intravenous; conditions: plasma
Summary of the method: (§6)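 Rats (SD) given compound by 2 h intravenous infusion with AZT 1000 mg/kg, in 40 mL/kg 0.0005 N NaOH-saline. Blood sampled at 40, 80 and 120 min into infusion and 0.25, 0.5, 1, 2 and 4 h after its end. Plasma stored at −20 °C, spiked with propranolol internal standard, extracted with MeCN and centrifuged before analysis.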

Rattus norvegicus [20] = experiment: Mean residential time (0 to infinity) in Sprague-Dawley rat at 20 mg/kg, iv; type: ADME, organism-based; set-up: dose 20 mg/kg, route intravenous; conditions: in vivo; summary of the method: as §4
Rattus norvegicus [21] = experiment: Volume of distribution at steady state (0 to infinity) in Sprague-Dawley rat at 20 mg/kg, iv; type: ADME, organism-based; set-up: dose 20 mg/kg, route intravenous; conditions: in vivo; summary of the method: as §4
[22] = AUC (0 to infinity) in cynomolgus monkey at 5 mg/kg, iv; type: ADME, organism-based, Macaca fascicularis; set-up: time infinity, dose 5 mg/kg, route intravenous; conditions: plasma; summary of the method: as §5
[23] = AUC (0 to infinity) in Sprague-Dawley rat at 1.25 mg/kg, iv; type: ADME, organism-based; set-up: time infinity, dose 1.25 mg/kg, route intravenous; conditions: plasma; summary of the method: as §6
[24] = Half life in cynomolgus monkey at 5 mg/kg, iv; type: ADME, organism-based, Macaca fascicularis; set-up: dose 5 mg/kg, route intravenous; conditions: in vivo; summary of the method: as §3
Rattus norvegicus [25] = experiment: Mean residential time (0 to infinity) in Sprague-Dawley rat at 5 mg/kg, iv; type: ADME, organism-based; set-up: dose 5 mg/kg, route intravenous; conditions: in vivo; summary of the method: as §4
Rattus norvegicus [26] = experiment: Half life in Sprague-Dawley rat at 1.25 mg/kg, iv; type: ADME, organism-based; set-up: dose 1.25 mg/kg, route intravenous; conditions: in vivo; summary of the method: as §4
[27] = AUC (0 to infinity) in Sprague-Dawley rat at 20 mg/kg, iv; type: ADME, organism-based; set-up: time infinity, dose 20 mg/kg, route intravenous; conditions: plasma; summary of the method: as §6
Rattus norvegicus [28] = experiment: Half life in Sprague-Dawley rat at 5 mg/kg, iv; type: ADME, organism-based; set-up: dose 5 mg/kg, route intravenous; conditions: in vivo; summary of the method: as §4
Rattus norvegicus [29] = experiment: Volume of distribution at steady state (0 to infinity) in Sprague-Dawley rat at 5 mg/kg, iv; type: ADME, organism-based; set-up: dose 5 mg/kg, route intravenous; conditions: in vivo; summary of the method: as §4
[30] = Mean residential time (0 to infinity) in cynomolgus monkey at 5 mg/kg, iv; type: ADME, organism-based, Macaca fascicularis; set-up: dose 5 mg/kg, route intravenous; conditions: in vivo; summary of the method: as §3
[31] = Volume of distribution at steady state (0 to infinity) in cynomolgus monkey at 1 mg/kg, iv; type: ADME, organism-based, Macaca fascicularis; set-up: dose 1 mg/kg, route intravenous; conditions: in vivo, read-out: Vdss; summary of the method: as §3
[32] = Drug level in Sprague-Dawley rat serum at 20 mg/kg, iv after 2 hrs; type: ADME, organism-based; set-up: dose 20 mg/kg, route intravenous; conditions: read-out: Activity; summary of the method: as §4
Mus musculus [33] = experiment: Toxicity in mouse assessed as lethal effect at 50 mg/kg, iv; type: organism-based; set-up: dose 50 mg/kg, route intravenous; conditions: in vivo; summary of the method: as §2

CC(C)(C)c1csc(NC(=O)c2ccn3c(=O)c(/C=C/c4nnn[nH]4)c(N4CCC(OC(=O)NCC[N+](C)(C)CC(=O)[O-])CC4)nc3c2)n1
Activity (Pseudomonas aeruginosa [1]): 4 µg/mL | Activity (Pseudomonas aeruginosa [2]): 16 µg/mL | solubility [3]: 170 µg/mL (≈ 245 µM) | Activity (Pseudomonas aeruginosa [4]): 8 µg/mL

CC(C)(C)c1csc(NC(=O)c2ccn3c(=O)c(/C=C/c4nnn[nH]4)c(N4CCC/C(=C\C(=O)NCC[N+](C)(C)CC(=O)[O-])C4)nc3c2)n1
Activity (Pseudomonas aeruginosa [1]): 8 µg/mL | Activity (Pseudomonas aeruginosa [2]): > 16 µg/mL | Activity [3]: Not Active | Activity (Pseudomonas aeruginosa [4]): 16 µg/mL

CC(C)(C)c1csc(NC(=O)c2ccn3c(=O)c(/C=C/c4nnn[nH]4)c(N4CCC[C@@H](CC(=O)NCC[N+](C)(C)CC(=O)[O-])C4)nc3c2)n1
Activity (Pseudomonas aeruginosa [1]): 4 µg/mL | Activity (Pseudomonas aeruginosa [2]): 8 µg/mL | solubility [3]: 860 µg/mL (≈ 1240 µM) | Activity (Pseudomonas aeruginosa [4]): 4 µg/mL

CC(C)(C)c1csc(NC(=O)c2ccn3c(=O)c(/C=C/c4nnn[nH]4)c(N4CCC[C@@H](OC(=O)NCC[N+](C)(C)C)C4)nc3c2)n1
Activity (Pseudomonas aeruginosa [1]): 2 µg/mL | Activity (Pseudomonas aeruginosa [2]): 4 µg/mL | Activity (Pseudomonas aeruginosa [4]): 2 µg/mL

CC(C)(C)c1csc(NC(=O)c2ccn3c(=O)c(/C=C/c4nnn[nH]4)c(N4CCC[C@H](OC(=O)NCC[N+](C)(C)C)C4)nc3c2)n1
solubility [3]: 547 µg/mL

CC(C)(C)c1csc(NC(=O)c2ccn3c(=O)c(/C=C/c4nnn[nH]4)c(N4CCC[C@@H](OC(N)=O)C4)nc3c2)n1
Activity (Pseudomonas aeruginosa [1]): < 0.25 µg/mL | Activity (Pseudomonas aeruginosa [2]): 2 µg/mL | solubility [3]: 9.2 µg/mL (≈ 16.3 µM) | Activity (Pseudomonas aeruginosa [4]): 0.5 µg/mL

CC(C)(C)c1csc(NC(=O)c2ccn3c(=O)c(/C=C/c4nnn[nH]4)c(N4CCC[C@@H](OC(=O)NCCC[N+](C)(C)CC(=O)[O-])C4)nc3c2)n1
Activity (Pseudomonas aeruginosa [1]): 2 µg/mL | Activity (Pseudomonas aeruginosa [2]): 4 µg/mL | solubility [3]: 610 µg/mL (≈ 862 µM) | Activity (Pseudomonas aeruginosa [4]): 4 µg/mL

CC(C)(C)c1csc(NC(=O)c2ccn3c(=O)c(/C=C/c4nnn[nH]4)c(N4CCC[C@@H](OC(=O)NCC[N+](C)(C)CC(=O)[O-])C4)nc3c2)n1
Activity (Mus musculus [5]): Non-toxic | concentration at 1 h [6]: 7640 ng/mL | Activity (Pseudomonas aeruginosa [1]): 2 µg/mL | MRT inf [7]: 36.8 min | half-life [8]: 16.8 min | concentration at 2 h [9]: 262 ng/mL | concentration at 1 h [10]: 1220 ng/mL | clearance [11]: 11.2 mL/min/kg | concentration at 2 h [12]: 1840 ng/mL | Activity (Pseudomonas aeruginosa [2]): 4 µg/mL | t1/2 (Rattus norvegicus [13]): 15 min | clearance [14]: 10.7 mL/min/kg | AUC(0-inf) [15]: 1490 ng·h/mL | Vdss (Rattus norvegicus [16]): 3.049 L/kg | Vd [17]: 0.4 L/kg | solubility [3]: 747 µg/mL (≈ 1080 µM) | Activity (Pseudomonas aeruginosa [4]): 2 µg/mL | MRT (Rattus norvegicus [18]): 71.16 min | AUC(0-inf) [19]: 3530 ng·h/mL | MRT (Rattus norvegicus [20]): 72.9 min | Vdss (Rattus norvegicus [21]): 1.71 L/kg | AUC(0-inf) [22]: 7890 ng·h/mL | AUC(0-inf) [23]: 486 ng·h/mL | half-life [24]: 24.6 min | MRT (Rattus norvegicus [25]): 72.54 min | t1/2 (Rattus norvegicus [26]): 13.8 min | AUC(0-inf) [27]: 14200 ng·h/mL | t1/2 (Rattus norvegicus [28]): 10.8 min | Vdss (Rattus norvegicus [29]): 1.712 L/kg | MRT inf [30]: 37.5 min | Vd [31]: 0.414 L/kg | concentration at 2 h [32]: 8040 ng/mL

CC(C)(C)c1csc(NC(=O)c2ccn3c(=O)c(/C=C/c4nnn[nH]4)c(N4CCC[C@@H](OC(=O)NCC[N+](C)(C)CC(N)=O)C4)nc3c2)n1
Activity (Mus musculus [5]): Non-toxic | Activity (Pseudomonas aeruginosa [1]): 4 µg/mL | Activity (Pseudomonas aeruginosa [2]): 4 µg/mL | solubility [3]: 95 µg/mL | Activity (Pseudomonas aeruginosa [4]): 4 µg/mL

CN(C)CCNC(=O)O[C@@H]1CCCN(c2nc3cc(C(=O)Nc4nc(C(C)(C)C)cs4)ccn3c(=O)c2/C=C/c2nnn[nH]2)C1
Activity (Pseudomonas aeruginosa [1]): 1 µg/mL | Activity (Pseudomonas aeruginosa [2]): 4 µg/mL | Activity (Pseudomonas aeruginosa [4]): 2 µg/mL | Activity (Mus musculus [33]): Non-toxic
